Data published in ChEMBL document CHEMBL1145129, “Design, synthesis, and anticancer properties of 4,4'-dihydroxybenzophenone-2,4-dinitrophenylhydrazone and analogues” (J Med Chem, 2003).
≈ marks a conversion by molar mass, not a printed value.

Columns and labels:
Homo sapiens [1] = organism: Homo sapiens; test: In vitro cytotoxicity in Human ovary tumor cells; format: functional; conditions: Female gonad
In short: (§1)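 Fresh surgical human tumor specimens minced to ≤0.1 mm fragments in RPMI-1640 with 10% FBS, streptomycin and penicillin (10⁶–10⁸ cells/mL), explanted into slide flasks. Exposed 24 h at 37 °C, 5% CO₂, to test agent 0.1–20 μg/mL (≥5 doses over 3 logs), in duplicate. Washed, recultured 7–14 days, fixed, HPF cell counts vs control; IC50 (SD) from percent growth.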

[2] = system: breast cancer cells (Homo sapiens); test: In vitro cytotoxicity in Human breast tumor cells
Melanoma tumor cell line [3] = test: In vitro cytotoxicity against Human melanoma tumor cells.; format: functional, cell-based; in short: as §1
Homo sapiens [4] = organism: Homo sapiens; test: In vitro cytotoxicity against Human lung tumor cells.; format: functional; in short: as §1
Colon carcinoma cell = test: In vitro cytotoxicity was tested in human colon tumor cells; format: functional, cell-based; in short: as §1
[5] = In vitro cytotoxicity in SN 12 PM6 cell line; format: functional, cell-based; conditions: Homo sapiens
In short: (§2)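 Established tumor lines kept in RPMI-1640 with 10% fetal calf serum and penicillin/streptomycin at 36 °C, 10% CO₂. Seeded 2000–3000 cells/well; hydrazone-containing medium added after 18 h, then 36 h further culture. Viable cells read by MTT absorbance at 570 nm; cytostasis (%) = (1 − A_treated/A_control) × 100.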

[6] = In vitro cytotoxicity in K 1735 M2 cell line; format: functional
[7] = In vitro cytotoxicity in KM 12L4 cell line; format: functional, cell-based; conditions: Homo sapiens; in short: as §2
[8] = In vitro cytotoxicity in Human breast tumor cells; format: functional, cell-based; in short: as §1
MDA-MB-435 = test: In vitro cytotoxicity in MDA-MB-435 cell line; format: functional, cell-based; conditions: Homo sapiens; in short: as §2
Homo sapiens [9] = organism: Homo sapiens; test: In vitro cytotoxicity against Human lung tumor cells; Not available.; format: functional; in short: as §1
Melanoma tumor cell line [10] = test: In vitro cytotoxicity against Human melanoma tumor cells; Not available.; format: functional, cell-based; in short: as §1
[11] = In vitro cytotoxicity in FDCP-1 cell line; conditions: Mus musculus, FDC-P1
[12] = In vitro cytotoxicity in B 16 F10 cell line; conditions: Mus musculus, B16-F10

Compound	IC50 (Homo sapiens [1]) [µg/mL]	IC50 [2] [µg/mL]	IC50 (Melanoma tumor cell line [3]) [µg/mL]	IC50 (Homo sapiens [4]) [µg/mL]	IC50 (Colon carcinoma cell) [µg/mL]	IC50 [8] [µg/mL]	IC50 (Homo sapiens [9])	IC50 (Melanoma tumor cell line [10])	other results
O=[N+]([O-])c1ccc(NN=C(c2ccccc2)c2ccccc2)c([N+](=O)[O-])c1	> 10	> 5	> 10	> 5	–	–	–	–	–
CC(=O)Oc1cccc2c(/N=N/c3ccc([N+](=O)[O-])cc3[N+](=O)[O-])c3cccc(OC(C)=O)c3c(O)c12	0.3 (≈ 0.595 µM)	–	0.07 (≈ 0.139 µM)	0.1 (≈ 0.198 µM)	0.16 (≈ 0.317 µM)	0.04 (≈ 0.0793 µM)	–	–	IC50 [5]: 0.021 µg/mL (≈ 0.0416 µM); IC50 [6]: 0.042 µg/mL (≈ 0.0833 µM); IC50 [7]: 0.07 µg/mL (≈ 0.139 µM); IC50 (MDA-MB-435): 0.041 µg/mL (≈ 0.0813 µM)
COc1ccc(C(=NNc2ccc([N+](=O)[O-])cc2[N+](=O)[O-])c2ccc(OC)cc2O)c(O)c1	> 5	1.5 (≈ 3.3 µM)	–	–	4.5 (≈ 9.9 µM)	–	Not Active	Not Active	–
O=[N+]([O-])c1ccc(/N=N/c2c3ccccc3c(O)c3c(O)c4ccccc4cc23)c([N+](=O)[O-])c1	–	–	–	0.1 (≈ 0.22 µM)	–	0.3 (≈ 0.66 µM)	–	Not Active	–
O=[N+]([O-])c1ccc(NN=c2c3ccccc3oc3ccccc23)c([N+](=O)[O-])c1	0.05 (≈ 0.133 µM)	–	> 10	> 10	0.05 (≈ 0.133 µM)	0.04 (≈ 0.106 µM)	–	–	–
C=CCOc1cccc2c(/N=N/c3ccc([N+](=O)[O-])cc3[N+](=O)[O-])c3cccc(OC(C)=O)c3c(O)c12	–	–	–	0.07 (≈ 0.139 µM)	0.08 (≈ 0.159 µM)	0.1 (≈ 0.199 µM)	–	Not Active	–
C/C(=N\Nc1ccc([N+](=O)[O-])cc1)c1ccc(O)cc1	6 (≈ 22.1 µM)	–	–	–	–	5 (≈ 18.4 µM)	Not Active	Not Active	–
Oc1ccc(C(=NNc2ccccc2)c2ccc(O)cc2)cc1	6.2 (≈ 20.4 µM)	> 5	7 (≈ 23 µM)	> 10	> 5	–	–	–	–
COc1ccc2c(=NNc3ccc([N+](=O)[O-])cc3[N+](=O)[O-])c3ccc(OC)cc3oc2c1	–	–	–	–	–	> 5	Not Active	Not Active	IC50 [11]: 0.95 µg/mL (≈ 2.18 µM); IC50 [5]: 0.62 µg/mL (≈ 1.42 µM); IC50 [6]: 0.64 µg/mL (≈ 1.47 µM); IC50 [12]: 0.44 µg/mL (≈ 1.01 µM); IC50 [7]: 1.57 µg/mL (≈ 3.6 µM); IC50 (MDA-MB-435): 0.41 µg/mL (≈ 0.94 µM)
O=[N+]([O-])c1ccc(N/N=C(\c2ccccc2)c2ccc(O)cc2O)c([N+](=O)[O-])c1	–	0.5 (≈ 1.27 µM)	–	–	–	–	Not Active	Not Active	–
CC(=O)Oc1cccc2c1-c1nn(-c3ccccc3)c(=O)c3cccc(c13)C2=O	> 10	–	–	–	–	> 5	Not Active	Not Active	–
CC(=O)Nc1ccc(C(=NNc2ccc([N+](=O)[O-])cc2[N+](=O)[O-])c2ccc(NC(C)=O)cc2)cc1	> 10	–	> 10	–	> 10	> 10	Not Active	–	–
O=[N+]([O-])c1ccc(NN=C(c2ccccc2O)c2ccccc2O)c([N+](=O)[O-])c1	5 (≈ 12.7 µM)	4.7 (≈ 11.9 µM)	> 5	6 (≈ 15.2 µM)	8 (≈ 20.3 µM)	–	–	–	–
Nc1ccc2c(/N=N/c3ccc([N+](=O)[O-])cc3[N+](=O)[O-])c3ccccc3c(O)c2c1N	6 (≈ 14.3 µM)	–	–	–	5 (≈ 12 µM)	5 (≈ 12 µM)	Not Active	Not Active	–
Cc1ccc(NN=C(c2ccc(O)cc2)c2ccc(O)cc2)c(C)c1	–	10 (≈ 30.1 µM)	–	–	–	–	Not Active	Not Active	–
Nc1ccc(/C(=N/Nc2ccc([N+](=O)[O-])cc2[N+](=O)[O-])c2ccccc2N)cc1	2 (≈ 5.1 µM)	–	6 (≈ 15.3 µM)	–	8 (≈ 20.4 µM)	0.7 (≈ 1.78 µM)	Not Active	–	–
CCN(CC)c1ccc(C(=NNc2ccc([N+](=O)[O-])cc2[N+](=O)[O-])c2ccc(N(CC)CC)cc2)cc1	–	–	5 (≈ 9.91 µM)	–	> 10	> 7	Not Active	–	–
O=c1c2cccc3c2c(nn1-c1ccccc1[N+](=O)[O-])-c1ccccc1-3	> 5	–	0.4 (≈ 1.17 µM)	> 5	> 5	> 5	–	–	–
